The results in this text go back to ChEMBL document CHEMBL4715824, “Chemical Proteomic Characterization of a Covalent KRASG12C Inhibitor” (ACS Med Chem Lett, 2018).

Test [1] deals with GTPase KRas (Homo sapiens), P01116 [G12C]. Nature of the test: (§1) Covalent binding affinity to KRAS G12C mutant at Cys12 residue in human NCI-H358 cells assessed as reduction of log2 H/L ratio for tryptic peptide […] incubated for 4 hrs followed by cell lysis and subsequently labelled with light thiol probe N-((S)-18-iodo-11-isopropyl-10,13,17-trioxo-3,6-dioxa-9,12,16-triazaoctadecyl)-6-((4R,5S)-5-methyl-2-oxoimidazolidin-4-yl)hexanamide and heavy thiol probe 4 for 1 hr under dark conditions followed by tryptic digestion for overnight and measured by discovery ABPP based nano LC-MS/MS analysis. In outline: (§2)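 H358 cells were treated 4 h with DMSO, 0.08, 0.4, 2 or 10 μM, each paired with DMSO control cells, in biological duplicate. After lysis and denaturation, treated lysate took heavy thiol probe and control lysate took light probe. Lysates were combined equally, and probe-labelled tryptic peptides were streptavidin-enriched. Peptides were run twice by 180 min data-dependent nano LC-MS/MS. Hits needed log2 H/L below −0.776 (3σ) plus a dose-dependent decrease.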

A further test addresses GTPase KRas (Homo sapiens, UniProt P01116, G12C). The description is as §1. In outline: as §2
Test [2] addresses T1, Heme oxygenase 2 (Homo sapiens) (UniProt P30519).
T1 sequence (whole entry): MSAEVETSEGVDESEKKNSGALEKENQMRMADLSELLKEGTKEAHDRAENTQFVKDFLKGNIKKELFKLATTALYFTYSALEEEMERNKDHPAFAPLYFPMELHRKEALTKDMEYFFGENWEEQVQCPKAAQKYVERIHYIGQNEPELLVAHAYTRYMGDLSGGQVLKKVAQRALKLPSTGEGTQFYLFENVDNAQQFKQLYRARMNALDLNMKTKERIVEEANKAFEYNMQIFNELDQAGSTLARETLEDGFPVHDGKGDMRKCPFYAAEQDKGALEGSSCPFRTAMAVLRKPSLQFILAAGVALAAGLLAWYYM
Description: Covalent binding affinity to HMOX2 at Cys282 residue in human NCI-H358 cells assessed as log2 H/L ratio at 10 uM pretreated for 3 hrs followed by N-(((6S,7R)-7-(4-chloro-3-fluorophenyl)-1,4-oxazepan-6-yl)methyl)-2-hydroxyacetamide treatment for 3 hrs by competitive TMT click chemistry pull-down experiment based LC-MS/MS analysis. The format is cell-based. Particulars: time 6.0 hrs. In outline: (§3)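 H358 cells were pretreated with DMSO (n = 3) or 10 μM compound for 3 h, then 2 μM alkyne probe was added for another 3 h. Cells were lysed, clicked onto azide-agarose resin, digested, TMT-labelled and pooled. The pool was fractionated by high-pH HPLC and each fraction run twice by 60 min low-pH nano LC-MS/MS. Readout was log2 compound/DMSO normalized reporter intensity, with a least-squares means test and FDR adjustment.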

For test [3], the target named is T2, Synaptic vesicle membrane protein VAT-1 homolog (Homo sapiens) (UniProt Q99536).
T2 sequence (whole entry): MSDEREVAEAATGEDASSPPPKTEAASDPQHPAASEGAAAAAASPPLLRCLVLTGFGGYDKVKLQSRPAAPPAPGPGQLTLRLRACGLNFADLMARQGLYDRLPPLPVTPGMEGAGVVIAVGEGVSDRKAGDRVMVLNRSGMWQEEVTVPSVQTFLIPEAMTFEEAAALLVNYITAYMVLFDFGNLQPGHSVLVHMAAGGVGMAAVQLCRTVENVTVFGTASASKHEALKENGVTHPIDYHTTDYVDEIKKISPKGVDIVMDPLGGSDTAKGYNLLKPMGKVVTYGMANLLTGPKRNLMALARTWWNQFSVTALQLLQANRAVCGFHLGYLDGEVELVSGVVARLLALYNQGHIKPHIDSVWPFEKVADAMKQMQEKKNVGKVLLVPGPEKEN
Nature of the test: Covalent binding affinity to VAT1 at Cys86 residue in human NCI-H358 cells assessed as log2 H/L ratio at 10 uM pretreated for 3 hrs followed by N-(((6S,7R)-7-(4-chloro-3-fluorophenyl)-1,4-oxazepan-6-yl)methyl)-2-hydroxyacetamide treatment for 3 hrs by competitive TMT click chemistry pull-down experiment based LC-MS/MS analysis. Particulars: time 6.0 hrs. The class given is cell-based. In outline:
as §3

Test [4] deals with GTPase KRas (Homo sapiens), P01116 [G12C]. Nature of the test: Covalent binding affinity to KRAS G12C mutant at Cys12 residue in human NCI-H358 cells assessed as log2 H/L ratio at 10 uM pretreated for 3 hrs followed by N-(((6S,7R)-7-(4-chloro-3-fluorophenyl)-1,4-oxazepan-6-yl)methyl)-2-hydroxyacetamide treatment for 3 hrs by competitive TMT click chemistry pull-down experiment based LC-MS/MS analysis. The format is cell-based. Conditions: time 6.0 hrs. In outline:
as §3

Test [5] has as its target T3, Peroxiredoxin-like 2A (Homo sapiens) (UniProt Q9BRX8).
T3 sequence (whole entry): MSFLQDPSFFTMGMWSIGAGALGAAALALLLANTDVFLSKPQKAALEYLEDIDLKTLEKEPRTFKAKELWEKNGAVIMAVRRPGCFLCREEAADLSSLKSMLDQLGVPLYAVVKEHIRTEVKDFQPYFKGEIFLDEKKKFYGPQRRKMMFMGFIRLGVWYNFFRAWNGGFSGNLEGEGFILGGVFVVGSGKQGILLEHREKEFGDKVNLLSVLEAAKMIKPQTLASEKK
Description: Covalent binding affinity to FAM213A in human NCI-H358 cells incubated for 4 hrs followed by cell lysis and subsequently labelled with light thiol probe N-((S)-18-iodo-11-isopropyl-10,13,17-trioxo-3,6-dioxa-9,12,16-triazaoctadecyl)-6-((4R,5S)-5-methyl-2-oxoimidazolidin-4-yl)hexanamide and heavy thiol probe 4 for 1 hr under dark conditions followed by tryptic digestion for overnight and measured by discovery ABPP based nano LC-MS/MS analysis.

A further test concerns MIA PaCa-2. Description: Antiproliferative activity against human MIA PaCa-2 cells harboring KRAS G12C mutant assessed as reduction in cell viability. The class given is functional, cell-based.
For test [6], the target named is T4, Synaptic vesicle membrane protein VAT-1 homolog (Homo sapiens, UniProt Q99536).
T4 sequence (Q99536 whole entry): T2 sequence (whole entry)
Description: Covalent binding affinity to VAT1 at Cys residue in human NCI-H358 cells assessed as reduction of log2 H/L ratio for tryptic peptide […] incubated for 4 hrs followed by cell lysis and subsequently labelled with light thiol probe N-((S)-18-iodo-11-isopropyl-10,13,17-trioxo-3,6-dioxa-9,12,16-triazaoctadecyl)-6-((4R,5S)-5-methyl-2-oxoimidazolidin-4-yl)hexanamide and heavy thiol probe 4 for 1 hr under dark conditions followed by tryptic digestion for overnight and measured by discovery ABPP based nano LC-MS/MS analysis. In outline:
as §2

The target in test [7] is T3, Peroxiredoxin-like 2A (Homo sapiens). Description: Covalent binding affinity to FAM213A in human NCI-H358 cells assessed as log2 H/L ratio at 10 uM pretreated for 3 hrs followed by N-(((6S,7R)-7-(4-chloro-3-fluorophenyl)-1,4-oxazepan-6-yl)methyl)-2-hydroxyacetamide treatment for 3 hrs by competitive TMT click chemistry pull-down experiment based LC-MS/MS analysis. The format is cell-based. Particulars: time 6.0 hrs. In outline: as §3

The test system of the next test is NCI-H23. Nature of the test: Antiproliferative activity against human NCI-H23 cells harboring KRAS G12C mutant assessed as reduction in cell viability. The class given is functional, cell-based.
The species entered for another test is Homo sapiens. Description: Covalent inhibition of GDP bound His-tagged KRAS G12C/C51L/C80L/C118S mutant (1 to 169 residues) (unknown origin) expressed in Escherichia coli assessed as enzyme-compound adduct formation at Cys12 residue by measuring ratio of Kinact/Ki measured up to 20 mins by mass spectrometry analysis relative to ARS-853. Particulars: time min <=20.

The structures appear in SMILES notation. Active and inactive are the calls of the source. No cut-off for these calls is given here.

One may read the IC50 as the concentration that inhibits the measured activity by half. As to `C=CC(=O)N1CCN(c2ncnc3c(F)c(-c4c(O)cccc4F)c(Cl)cc23)CC1`, the inhibition result in test [1] is “Dose-dependent effect”. The IC50 is 1590 nM on GTPase KRas, 120 nM in the test on MIA PaCa-2, 4540 nM in [6] and 700 nM in the test on NCI-H23. Besides, the Ratio in test [2] is -0.3; in [3], -0.6; in test [4] it was -1.8; in test [7], -1.7. In test [5], the result was inactive. Besides, the fold change (FC) in the test filed under Homo sapiens worked out at 6.
